# Legend:
# [1] = target: T1, Serine/threonine-protein kinase Nek5 (Homo sapiens) (UniProt Q6P3R8); experiment: Inhibition of NEK5 at 1 uM
# T1 sequence (whole entry): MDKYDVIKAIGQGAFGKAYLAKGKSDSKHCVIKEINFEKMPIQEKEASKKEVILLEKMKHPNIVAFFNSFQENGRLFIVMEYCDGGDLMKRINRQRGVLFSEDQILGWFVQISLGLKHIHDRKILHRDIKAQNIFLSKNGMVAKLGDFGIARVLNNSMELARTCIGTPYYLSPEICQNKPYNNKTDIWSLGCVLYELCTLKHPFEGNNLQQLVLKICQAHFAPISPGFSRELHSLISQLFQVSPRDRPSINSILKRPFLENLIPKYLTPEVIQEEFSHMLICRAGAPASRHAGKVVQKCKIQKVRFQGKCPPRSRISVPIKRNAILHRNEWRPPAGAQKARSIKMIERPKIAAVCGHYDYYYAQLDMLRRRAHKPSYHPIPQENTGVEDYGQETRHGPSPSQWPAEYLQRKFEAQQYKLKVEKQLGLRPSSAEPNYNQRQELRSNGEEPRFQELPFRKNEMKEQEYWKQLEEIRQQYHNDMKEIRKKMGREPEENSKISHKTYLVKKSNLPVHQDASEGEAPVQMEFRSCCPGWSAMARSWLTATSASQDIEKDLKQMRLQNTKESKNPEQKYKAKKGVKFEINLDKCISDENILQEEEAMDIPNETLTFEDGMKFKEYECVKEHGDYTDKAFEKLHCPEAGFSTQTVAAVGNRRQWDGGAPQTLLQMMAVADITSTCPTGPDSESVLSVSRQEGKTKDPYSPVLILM
# [2] = target: T2, Phosphatidylinositol 3-kinase C2 domain-containing subunit gamma (Homo sapiens) (UniProt O75747); experiment: Inhibition of PIK3C2G at 1 uM
# T2 sequence (whole entry): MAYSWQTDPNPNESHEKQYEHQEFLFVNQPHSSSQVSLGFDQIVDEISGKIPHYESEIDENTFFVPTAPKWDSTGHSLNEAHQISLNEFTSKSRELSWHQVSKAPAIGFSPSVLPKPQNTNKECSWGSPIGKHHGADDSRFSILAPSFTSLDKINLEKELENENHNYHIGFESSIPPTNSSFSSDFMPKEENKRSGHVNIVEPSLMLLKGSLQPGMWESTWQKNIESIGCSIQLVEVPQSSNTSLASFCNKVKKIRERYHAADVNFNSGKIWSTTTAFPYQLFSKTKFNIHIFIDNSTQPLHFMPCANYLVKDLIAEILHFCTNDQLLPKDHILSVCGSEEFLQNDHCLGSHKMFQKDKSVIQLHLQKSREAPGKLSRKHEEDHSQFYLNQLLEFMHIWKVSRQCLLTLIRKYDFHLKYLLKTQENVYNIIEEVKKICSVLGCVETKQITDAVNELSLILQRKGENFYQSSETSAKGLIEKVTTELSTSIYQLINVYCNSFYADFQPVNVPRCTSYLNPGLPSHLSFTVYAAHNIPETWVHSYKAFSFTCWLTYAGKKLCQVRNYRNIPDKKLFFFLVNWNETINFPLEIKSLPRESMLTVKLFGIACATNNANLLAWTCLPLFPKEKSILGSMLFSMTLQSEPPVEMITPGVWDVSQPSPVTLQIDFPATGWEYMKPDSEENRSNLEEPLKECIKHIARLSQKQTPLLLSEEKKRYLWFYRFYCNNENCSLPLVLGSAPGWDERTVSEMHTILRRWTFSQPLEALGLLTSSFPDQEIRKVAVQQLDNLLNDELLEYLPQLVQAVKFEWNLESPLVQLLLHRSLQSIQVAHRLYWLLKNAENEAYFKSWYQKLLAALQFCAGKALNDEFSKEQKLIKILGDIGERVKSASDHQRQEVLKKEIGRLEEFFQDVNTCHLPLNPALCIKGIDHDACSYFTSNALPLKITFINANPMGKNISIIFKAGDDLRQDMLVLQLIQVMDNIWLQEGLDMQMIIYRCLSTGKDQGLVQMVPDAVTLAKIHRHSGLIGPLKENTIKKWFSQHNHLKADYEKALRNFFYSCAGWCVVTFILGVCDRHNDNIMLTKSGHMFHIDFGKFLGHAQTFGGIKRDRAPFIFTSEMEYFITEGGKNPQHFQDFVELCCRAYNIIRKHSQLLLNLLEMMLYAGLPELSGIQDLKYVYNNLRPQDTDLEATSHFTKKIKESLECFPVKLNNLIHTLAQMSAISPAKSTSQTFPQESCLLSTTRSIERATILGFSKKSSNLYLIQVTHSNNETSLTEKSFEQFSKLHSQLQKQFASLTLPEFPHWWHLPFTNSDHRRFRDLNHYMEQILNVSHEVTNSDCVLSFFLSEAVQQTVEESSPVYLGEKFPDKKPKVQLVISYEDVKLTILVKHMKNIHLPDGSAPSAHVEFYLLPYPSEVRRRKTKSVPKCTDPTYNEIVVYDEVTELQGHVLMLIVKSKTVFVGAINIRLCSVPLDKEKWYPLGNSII
# [3] = target: RAC-beta serine/threonine-protein kinase (Homo sapiens) (UniProt P31751); experiment: Inhibition of AKT2 at 1 uM
# Sequence of RAC-beta serine/threonine-protein kinase (Homo sapiens) (P31751 whole entry): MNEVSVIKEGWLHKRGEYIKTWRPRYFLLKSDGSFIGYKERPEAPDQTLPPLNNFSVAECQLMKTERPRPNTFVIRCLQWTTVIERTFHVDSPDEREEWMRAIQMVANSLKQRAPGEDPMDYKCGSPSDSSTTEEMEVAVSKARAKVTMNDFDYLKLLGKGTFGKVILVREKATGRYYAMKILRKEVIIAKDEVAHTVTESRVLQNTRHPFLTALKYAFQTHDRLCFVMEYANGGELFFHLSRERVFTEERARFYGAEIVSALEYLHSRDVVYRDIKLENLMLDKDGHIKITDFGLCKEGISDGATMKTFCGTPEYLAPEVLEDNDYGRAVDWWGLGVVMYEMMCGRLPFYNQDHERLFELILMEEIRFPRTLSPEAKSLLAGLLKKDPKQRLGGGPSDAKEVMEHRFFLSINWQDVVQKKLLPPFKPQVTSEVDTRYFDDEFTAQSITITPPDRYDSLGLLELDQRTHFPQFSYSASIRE
# Method in brief: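 Ambit KINOMEscan screen at a single concentration across a 250–400 kinase panel, recorded as percent inhibition. Selectivity was expressed as S(90), the fraction of kinases inhibited >90%.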
# [4] = target: Casein kinase II subunit alpha (Homo sapiens) (UniProt P68400); experiment: Inhibition of CSNK2A1 at 1 uM
# Sequence of Casein kinase II subunit alpha (Homo sapiens) (P68400 whole entry, looked up): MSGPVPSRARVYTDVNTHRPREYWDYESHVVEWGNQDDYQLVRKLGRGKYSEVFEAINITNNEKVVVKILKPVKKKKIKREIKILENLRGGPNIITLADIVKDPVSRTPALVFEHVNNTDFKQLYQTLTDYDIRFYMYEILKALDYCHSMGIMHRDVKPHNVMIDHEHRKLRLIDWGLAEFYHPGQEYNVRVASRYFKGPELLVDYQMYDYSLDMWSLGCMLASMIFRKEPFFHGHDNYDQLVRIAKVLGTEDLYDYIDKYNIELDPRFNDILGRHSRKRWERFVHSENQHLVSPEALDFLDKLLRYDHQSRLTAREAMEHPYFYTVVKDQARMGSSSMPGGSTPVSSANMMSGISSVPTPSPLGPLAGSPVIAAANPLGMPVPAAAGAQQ
# Method in brief: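 Single-concentration screen using Ambit Bioscience KINOMEscan technology across a panel of 250–400 kinases. Per-kinase inhibition from this screen was summarized as S(90), the fraction of kinases inhibited by more than 90%.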
Compound,inhibition [1] [%],inhibition [2] [%],inhibition [3] [%],inhibition [4] [%]
O=C(O)c1ccc(-c2cnc3c(c2)N(Cc2cc(Cl)ccc2C(F)(F)F)CCN3)cc1,–,–,< 50,< 50
O=C(c1ccc(-c2cnc3c(c2)N(Cc2cc(Cl)ccc2C(F)(F)F)CCN3)cc1)N1CCC(N2CCCC2)CC1,–,–,< 50,< 50
COC1CCN(C(=O)c2ccc(-c3cnc4c(c3)N(Cc3cc(Cl)ccc3C(F)(F)F)CCN4)cc2)CC1,–,–,< 50,< 50
FC(F)(F)c1ccc(Cl)cc1CN1CCNc2ncc(-c3ccnc(N4CCNCC4)c3)cc21,< 50,< 50,< 50,< 50
O=C(c1ccc(-c2cnc3c(c2)N(Cc2cc(Cl)ccc2C(F)(F)F)CCN3)cc1)N1CCCCC1,–,–,< 50,< 50

# The remaining lines, values ahead:
inhibition [1] [%],inhibition [2] [%],inhibition [3] [%],inhibition [4] [%],Compound
< 50,< 50,< 50,< 50,CN1CCN(c2ccc(-c3cnc4c(c3)N(Cc3cc(Cl)ccc3C(F)(F)F)CCN4)cn2)CC1
< 50,< 50,< 50,< 50,CC(=O)N1CCN(c2cc(-c3cnc4c(c3)N(Cc3cc(Cl)ccc3C(F)(F)F)CCN4)ccn2)CC1
< 50,< 50,< 50,< 50,CN1CCN(c2ccc(-c3cnc4c(c3)N(Cc3cc(F)ccc3F)CCN4)cn2)CC1
< 50,< 50,< 50,< 50,CN1CCN(c2ccc(-c3cnc4c(c3)N(Cc3c(F)ccc(F)c3Cl)CCN4)cn2)CC1
< 50,< 50,< 50,< 50,CN1CCN(c2ccc(-c3cnc4c(c3)N(Cc3cc(Cl)ccc3Cl)CCN4)cn2)CC1
